According to ChEMBL document CHEMBL1143838, “Candida albicans and Candida dubliniensis respond differently to echinocandin antifungal agents in vitro” (2007):
≈ marks a conversion by molar mass, not a printed value. *1 amine or outer side, *2 acyl side, *3 side chain or, on linkers, in order; H or OH if unused. Where a SMILES comes first, the peptide text is derived from it. Bridges are numbered along the chain shown (N, C = ends). [ ]: non-standard residue; d: D form. The star is where a group is joined. hTyr(3S-OH,4S-OH,3'-OSO3H) = N[C@H](C(=O)O)[C@H](O)[C@@H](O)c1ccc(O)c(OS(=O)(=O)O)c1; Orn(4R-OH,5R-OH) = O=C([C@H](C[C@@H](O)[C@@H](O)N[*:3])N[*:1])[*:2]; Pro(3S-OH,4S-Me) = C[C@H]1CN[C@H](C(=O)O)[C@H]1O; X1 = CCCCCOc1ccc(-c2cc(-c3ccc(C(=O)*)cc3)no2)cc1; Gln(3R-OH) = NC(=O)C[C@@H](O)[C@H](N)C(=O)O; Hyp = O=C(O)[C@@H]1C[C@@H](O)CN1

Key:
Assay type in all cases: functional
Candida dubliniensis [1] = test: Antifungal activity against Candida dubliniensis SCSBB417709 after 24 hrs by EUCAST test
How it was run: (§1)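 Yeasts were grown overnight at 30°C in NGY, then inoculated at 10^5 yeasts/ml initial concentration into MOPS-buffered RPMI 1640 with 2% glucose containing aqueous doubling dilutions of drug. Plates were held at 35°C for 24 h. MICs came from triplicate spectrophotometric dose-response data at 50% and 80% growth-reduction endpoints. Trailing meant a >100-fold gap between these endpoints; paradoxical meant regrowth ≥5% above the curve minimum.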

Candida dubliniensis [2] = test: Antifungal activity against Candida dubliniensis FS after 24 hrs by CLSI M27-A test
How it was run: (§2)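 Broth microdilution with echinocandins as aqueous doubling dilutions. Yeasts were grown overnight at 30°C in NGY and seeded at 10^3 yeasts/ml initial concentration in MOPS-buffered RPMI 1640, then incubated at 35°C for 24 h. The MIC was read visually as the lowest concentration giving a marked decrease in visible growth; paradoxical or trailing growth was noted.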

Candida albicans [3] = test: Antifungal activity against Candida albicans SCS140136P after 24 hrs by CLSI M27-A test
How it was run: (§3)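 CLSI M27-A broth microdilution with aqueous doubling dilutions of drug. Inoculum grown overnight at 30°C in NGY medium, then added to MOPS-buffered RPMI 1640 at an initial 10^3 yeasts/ml. Incubated 35°C for 24 h. MIC read visually as the lowest concentration giving a marked decrease in visible growth; paradoxical or trailing growth noted.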

Candida dubliniensis [4] = test: Antifungal activity against Candida dubliniensis B71507 after 24 hrs by EUCAST test; how it was run: as §1
Candida dubliniensis [5] = test: Antifungal activity against Candida dubliniensis SCS17154969-1 after 24 hrs by EUCAST test; how it was run: as §1
Candida dubliniensis [6] = test: Antifungal activity against Candida dubliniensis 81/060 after 24 hrs by EUCAST test
How it was run: (§4)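 EUCAST broth microdilution with aqueous doubling dilutions of drug. Inoculum grown overnight at 30°C in NGY, then added to MOPS-buffered RPMI 1640 with 2% glucose at an initial 10^5 yeasts/ml. Incubated 35°C for 24 h. MICs taken from triplicate spectrophotometric dose-response data as 50% and 80% growth-reduction endpoints.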

Candida albicans [7] = test: Antifungal activity against Candida albicans NCPF6525 after 24 hrs by EUCAST test; how it was run: as §4
Candida albicans [8] = test: Antifungal activity against Candida albicans SCS68858 after 24 hrs by EUCAST test; how it was run: as §4
Candida dubliniensis [9] = test: Antifungal activity against Candida dubliniensis Leic875 after 24 hrs by CLSI M27-A test; how it was run: as §2
Candida albicans [10] = test: Antifungal activity against Candida albicans SCS140136P after 24 hrs by EUCAST test; how it was run: as §4
Candida albicans [11] = test: Antifungal activity against Candida albicans JIMS132203 after 24 hrs by EUCAST test; how it was run: as §4
Candida dubliniensis [12] = test: Antifungal activity against Candida dubliniensis KR after 24 hrs by CLSI M27-A test; how it was run: as §2
Candida albicans [13] = test: Antifungal activity against Candida albicans T25 after 24 hrs by EUCAST test; how it was run: as §4
Candida dubliniensis [14] = test: Antifungal activity against Candida dubliniensis ANSA 23a after 24 hrs by EUCAST test; how it was run: as §1
Candida dubliniensis [15] = test: Antifungal activity against Candida dubliniensis J930936 after 24 hrs by CLSI M27-A test; how it was run: as §2
Candida albicans [16] = test: Antifungal activity against Candida albicans SC5314 after 24 hrs by EUCAST test; conditions: SC5314, 24 h; how it was run: as §4
Candida dubliniensis [17] = test: Antifungal activity against Candida dubliniensis SCSBB417709 after 24 hrs by CLSI M27-A test; how it was run: as §2
Pichia kudriavzevii [18] = test: Antifungal activity against Candida krusei ATCC 6258 after 24 hrs by EUCAST test; conditions: ATCC 6258, 24 h; how it was run: as §1
Candida albicans [19] = test: Antifungal activity against Candida albicans T26 after 24 hrs by CLSI M27-A test; how it was run: as §3
Candida dubliniensis [20] = test: Antifungal activity against Candida dubliniensis SCS17154969-2 after 24 hrs by EUCAST test; how it was run: as §1
Candida albicans [21] = test: Antifungal activity against Candida albicans SC5314 after 24 hrs by CLSI M27-A test; conditions: SC5314, 24 h; how it was run: as §3
Candida dubliniensis [22] = test: Antifungal activity against Candida dubliniensis SCS59662 after 24 hrs by EUCAST test; how it was run: as §1
Candida dubliniensis [23] = test: Antifungal activity against Candida dubliniensis Leic875 after 24 hrs by EUCAST test; how it was run: as §1
Candida dubliniensis [24] = test: Antifungal activity against Candida dubliniensis SCS65875C after 24 hrs by CLSI M27-A test; how it was run: as §2
Candida albicans [25] = test: Antifungal activity against Candida albicans JIMS101103 after 24 hrs by EUCAST test; how it was run: as §4
Candida dubliniensis [26] = test: Antifungal activity against Candida dubliniensis SCS17154969-2 after 24 hrs by CLSI M27-A test; how it was run: as §2
Candida dubliniensis [27] = test: Antifungal activity against Candida dubliniensis J931021 after 24 hrs by CLSI M27-A test; how it was run: as §2
Candida albicans [28] = test: Antifungal activity against Candida albicans T28 after 24 hrs by CLSI M27-A test; how it was run: as §3
Candida dubliniensis [29] = test: Antifungal activity against Candida dubliniensis 910Aa after 24 hrs by EUCAST test; how it was run: as §4
Candida dubliniensis [30] = test: Antifungal activity against Candida dubliniensis IK after 24 hrs by CLSI M27-A test; how it was run: as §2
Candida albicans [31] = test: Antifungal activity against Candida albicans NCPF6525 after 24 hrs by CLSI M27-A test; how it was run: as §3
Candida albicans [32] = test: Antifungal activity against Candida albicans JIMS146204 after 24 hrs by CLSI M27-A test; how it was run: as §3
Pichia kudriavzevii [33] = test: Antifungal activity against Candida krusei ATCC 6258 after 24 hrs by CLSI M27-A test; conditions: ATCC 6258, 24 h
How it was run: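 Broth microdilution per CLSI M27-A. Drugs were prepared as aqueous doubling dilutions. Inoculum was grown overnight at 30°C in neopeptone-yeast extract-glucose medium, then added to MOPS-buffered RPMI 1640 at an initial 10^3 yeasts/ml. Plates were incubated at 35°C for 24 h. MIC was read visually as the lowest concentration giving a marked decrease in visible growth.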

Candida parapsilosis = test: Antifungal activity against Candida parapsilosis ATCC 22019 after 24 hrs by CLSI M27-A test; conditions: Lodderomyces parapsilosis, ATCC 22019, 24 h; how it was run: as §2
Candida albicans [34] = test: Antifungal activity against Candida albicans HK04M102095 after 24 hrs by EUCAST test; how it was run: as §4
Candida dubliniensis [35] = test: Antifungal activity against Candida dubliniensis 90/033 after 24 hrs by CLSI M27-A test; how it was run: as §3

Structure (SMILES)	MIC50 (Candida dubliniensis [1]) [mg/L]	MIC50 (Candida dubliniensis [2]) [mg/L]	MIC50 (Candida albicans [3]) [mg/L]	MIC50 (Candida dubliniensis [4]) [mg/L]	MIC50 (Candida dubliniensis [5]) [mg/L]	MIC50 (Candida dubliniensis [6]) [mg/L]	MIC50 (Candida albicans [7]) [mg/L]	MIC50 (Candida albicans [8]) [mg/L]	MIC50 (Candida dubliniensis [9]) [mg/L]	MIC50 (Candida albicans [10]) [mg/L]	MIC50 (Candida albicans [11]) [mg/L]	MIC50 (Candida dubliniensis [12]) [mg/L]	MIC50 (Candida albicans [13]) [mg/L]	MIC50 (Candida dubliniensis [14]) [mg/L]	MIC50 (Candida dubliniensis [15]) [mg/L]	MIC50 (Candida albicans [16]) [mg/L]	MIC50 (Candida dubliniensis [17]) [mg/L]	MIC50 (Pichia kudriavzevii [18]) [mg/L]	MIC50 (Candida albicans [19]) [mg/L]	MIC50 (Candida dubliniensis [20]) [mg/L]	further results
CC[C@H](C)C[C@H](C)CCCCCCCCC(=O)N[C@H]1C[C@@H](O)[C@@H](NCCN)NC(=O)[C@@H]2[C@@H](O)CCN2C(=O)[C@H]([C@H](O)CCN)NC(=O)[C@H]([C@H](O)[C@@H](O)c2ccc(O)cc2)NC(=O)[C@@H]2C[C@@H](O)CN2C(=O)[C@H]([C@@H](C)O)NC1=O [CASPOFUNGIN]	0.25 (≈ 0.229 µM)	0.5 (≈ 0.457 µM)	0.5 (≈ 0.457 µM)	8 (≈ 7.32 µM)	0.5 (≈ 0.457 µM)	0.25 (≈ 0.229 µM)	1 (≈ 0.915 µM)	0.25 (≈ 0.229 µM)	0.5 (≈ 0.457 µM)	0.25 (≈ 0.229 µM)	0.25 (≈ 0.229 µM)	0.5 (≈ 0.457 µM)	8 (≈ 7.32 µM)	0.25 (≈ 0.229 µM)	0.5 (≈ 0.457 µM)	0.25 (≈ 0.229 µM)	0.5 (≈ 0.457 µM)	2 (≈ 1.83 µM)	8 (≈ 7.32 µM)	0.5 (≈ 0.457 µM)	MIC50 (Candida albicans [21]): 0.5 mg/L (≈ 0.457 µM); MIC50 (Candida dubliniensis [22]): 0.5 mg/L (≈ 0.457 µM); MIC50 (Candida dubliniensis [23]): 0.25 mg/L (≈ 0.229 µM); MIC50 (Candida dubliniensis [24]): 0.5 mg/L (≈ 0.457 µM); MIC50 (Candida albicans [25]): 0.25 mg/L (≈ 0.229 µM); MIC50 (Candida dubliniensis [26]): 0.5 mg/L (≈ 0.457 µM); MIC50 (Candida dubliniensis [27]): 0.5 mg/L (≈ 0.457 µM); MIC50 (Candida albicans [28]): 0.25 mg/L (≈ 0.229 µM); MIC50 (Candida dubliniensis [29]): 0.25 mg/L (≈ 0.229 µM); MIC50 (Candida dubliniensis [30]): 0.5 mg/L (≈ 0.457 µM); MIC50 (Candida albicans [31]): 0.13 mg/L (≈ 0.119 µM); MIC50 (Candida albicans [32]): 0.5 mg/L (≈ 0.457 µM); MIC50 (Pichia kudriavzevii [33]): 1 mg/L (≈ 0.915 µM); MIC50 (Candida parapsilosis): 1 mg/L (≈ 0.915 µM); MIC50 (Candida albicans [34]): 0.25 mg/L (≈ 0.229 µM)
CCCCCOc1ccc(-c2cc(-c3ccc(C(=O)N[C@H]4C[C@@H](O)[C@@H](O)NC(=O)[C@@H]5[C@@H](O)[C@@H](C)CN5C(=O)[C@H]([C@H](O)CC(N)=O)NC(=O)[C@H]([C@H](O)[C@@H](O)c5ccc(O)c(OS(=O)(=O)O)c5)NC(=O)[C@@H]5C[C@@H](O)CN5C(=O)[C@H]([C@@H](C)O)NC4=O)cc3)no2)cc1 [MICAFUNGIN] (X1-[Orn(4R-OH,5R-OH)]T[Hyp][hTyr(3S-OH,4S-OH,3'-OSO3H)][Gln(3R-OH)][Pro(3S-OH,4S-Me)]; lactam 1-C)	≤ 0.032	≤ 0.032	≤ 0.032	0.063 (≈ 0.0496 µM)	0.063 (≈ 0.0496 µM)	≤ 0.032	≤ 0.032	≤ 0.032	≤ 0.032	≤ 0.032	≤ 0.032	≤ 0.032	1 (≈ 0.787 µM)	≤ 0.032	≤ 0.032	≤ 0.032	≤ 0.032	0.13 (≈ 0.102 µM)	1 (≈ 0.787 µM)	0.063 (≈ 0.0496 µM)	MIC50 (Candida dubliniensis [35]): ≤ 0.032 mg/L; MIC50 (Candida albicans [21]): ≤ 0.032 mg/L; MIC50 (Candida dubliniensis [22]): ≤ 0.032 mg/L; MIC50 (Candida dubliniensis [23]): ≤ 0.032 mg/L; MIC50 (Candida dubliniensis [24]): ≤ 0.032 mg/L; MIC50 (Candida albicans [25]): ≤ 0.032 mg/L; MIC50 (Candida dubliniensis [26]): ≤ 0.032 mg/L; MIC50 (Candida dubliniensis [27]): ≤ 0.032 mg/L; MIC50 (Candida albicans [28]): ≤ 0.032 mg/L; MIC50 (Candida dubliniensis [29]): ≤ 0.032 mg/L; MIC50 (Candida dubliniensis [30]): ≤ 0.032 mg/L; MIC50 (Candida albicans [31]): ≤ 0.032 mg/L; MIC50 (Candida albicans [32]): ≤ 0.032 mg/L; MIC50 (Pichia kudriavzevii [33]): 0.13 mg/L (≈ 0.102 µM); MIC50 (Candida parapsilosis): 0.25 mg/L (≈ 0.197 µM); MIC50 (Candida albicans [34]): ≤ 0.032 mg/L
